{"source": "paper PMC11520922", "about": "(International Journal of Nanomedicine, 2024)", "key": {"[1]": {"details": "cited from earlier work"}, "[2]": {"system": "Peripheral Blood Mononuclear Cells (PBMCs)", "experiment": "Ex vivo peripheral blood mononuclear cells", "format": "cell-based, male Sprague–Dawley rats", "details": "rat PBMCs", "in_short": "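PBMCs came from the peripheral blood of male Sprague–Dawley rats. They were isolated by Ficoll–Paque density-gradient centrifugation, collected from the interphase and washed three times in RPMI 1640. Cells were plated at 1×10^6/well in RPMI 1640 with 10% FBS (37 °C, 5% CO2) and incubated overnight with free test compound or albumin-nanoparticle formulation. Viability was then read by the CCK-8 A450 procedure used for HuT-78.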"}, "[3]": {"experiment": "In vivo pharmacokinetic study", "design": "species or system Sprague–Dawley rats", "in_short": "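Male Sprague–Dawley rats (~300 g) were anaesthetised with Zoletil i.m. at […]. They received test compound in 10% ethanol or as albumin nanoparticles s.c. at 0.33 mg g−1. Blood (400 μL) was drawn from the subclavian vein at 0.08–6 h into heparin tubes. Plasma was spiked with carbamazepine internal standard, deproteinised with methanol, dried and reconstituted in methanol. Analysis was by RP-18 HPLC at 265 nm, and parameters were computed by first-order kinetic modelling.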"}, "[4]": {"details": "cited from earlier work", "remark": "listed apart in the source"}, "[5]": {"details": "clinical; cited from earlier work"}, "[6]": {"details": "male, Sprague-Dawley, rat, plasma, sc, 0.333 mg"}}, "note": "“Also recorded” adds a separate entry of the source.", "data": [{"smiles": "O=C(/C=C/c1cccc(S(=O)(=O)Nc2ccccc2)c1)NO", "note": "[Belinostat]", "values": [{"measurement": "log P", "setting": "[1]", "result": 1.83}, {"measurement": "pKa", "setting": "[1]", "result": 7.87}, {"measurement": "viability of PBMCs", "setting": "[2]; concentration 10 μM", "result": "decreases"}, {"measurement": "viability (survival) of PBMC", "setting": "[2]; high dose 100 μM", "result": "did not survive; also recorded: no survival"}, {"measurement": "CL", "setting": "[3]; SD rats, subcutaneous, 0.333 mg g^−1, n = 3", "result": "5.32 ± 1.53", "unit": "mL/h"}, {"measurement": "AUC(0-t)", "setting": "[3]; [6]", "result": "62000 ± 28700", "unit": "ng·h/mL"}, {"measurement": "Cmax", "setting": "[3]; [6]", "result": "8650 ± 780", "unit": "ng/mL"}, {"measurement": "Tmax", "setting": "[3]; [6]", "result": "0.43 ± 0.13", "unit": "h"}, {"measurement": "half-life", "setting": "[3]; [6]", "result": "4.66 ± 1.66", "unit": "h"}, {"measurement": "protein binding affinity", "setting": "[4]", "result": "92.9–95.8%"}, {"measurement": "thrombocytopenia adverse events, Grade 3 to 4", "setting": "[5]", "result": "~ 7%"}, {"measurement": "thrombocytopenia adverse events, all grades", "setting": "[5]", "result": "~ 16%"}]}]}
